The text below walks through data of PMC7398146 (The Journal of General Physiology, 2020).

One test deals with hKV7.2/3 (Homo sapiens, UniProt O43525+O43526). The test is described as follows: Two-electrode voltage clamp, hKV7.2/3 in Xenopus oocytes. Format: cell-based. As to conditions: for effect on maximal conductance GMAX (in words) / shift of V50 (in words): 10 µM and 100 µM. The gist of the method:
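hKV7.2 and hKV7.3 cRNA (2.5 ng each) were coinjected into Xenopus oocytes, held 2–4 d at 8°C or 16°C, and clamped with two electrodes at rt in HEPES saline, pH 7.4. Holding −80 mV; 2-s steps from −100 to +50 mV in 10-mV increments; tail −30 mV. Boltzmann G(V) fits per oocyte gave ΔV50 and GMAX change. A Hill fit across concentrations gave EC50. Current fold increase was taken per test voltage; mean ± SEM.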
A general note: Two-electrode voltage clamp holds a large cell at a set potential and records current.

The next test addresses hKV7.1 (Homo sapiens, UniProt P51787). As to conditions: ref Schenzer et al., 2005; cited from earlier work.
Test [1] has as its target hKV7.2_W236L/hKV7.3_W265L (Homo sapiens, UniProt O43525+O43526, A315T/W236L/W265L). Put plainly: Two-electrode voltage clamp, tryptophan mutant heteromer. Format: cell-based. As to conditions: 3 µM. The gist of the method:
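Human KV7 cRNA (2.5–50 ng per oocyte; mutants made by site-directed mutagenesis) was injected into Xenopus oocytes, which were kept 2–4 d at 8°C or 16°C. Two-electrode clamp was run at rt in 88 mM NaCl/1 mM KCl/15 mM HEPES saline, pH 7.4. Holding −80 mV; 2-s steps from −100 to +50 mV; tail −30 mV. Tail-current Boltzmann G(V) fits used a shared slope, giving per-oocyte ΔV50 and GMAX change; mean ± SEM.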

The mark [2] stands for this setting: 10 µM, analogues compared with ARA-S.

Sequence of hKV7.1 (P51787 whole entry): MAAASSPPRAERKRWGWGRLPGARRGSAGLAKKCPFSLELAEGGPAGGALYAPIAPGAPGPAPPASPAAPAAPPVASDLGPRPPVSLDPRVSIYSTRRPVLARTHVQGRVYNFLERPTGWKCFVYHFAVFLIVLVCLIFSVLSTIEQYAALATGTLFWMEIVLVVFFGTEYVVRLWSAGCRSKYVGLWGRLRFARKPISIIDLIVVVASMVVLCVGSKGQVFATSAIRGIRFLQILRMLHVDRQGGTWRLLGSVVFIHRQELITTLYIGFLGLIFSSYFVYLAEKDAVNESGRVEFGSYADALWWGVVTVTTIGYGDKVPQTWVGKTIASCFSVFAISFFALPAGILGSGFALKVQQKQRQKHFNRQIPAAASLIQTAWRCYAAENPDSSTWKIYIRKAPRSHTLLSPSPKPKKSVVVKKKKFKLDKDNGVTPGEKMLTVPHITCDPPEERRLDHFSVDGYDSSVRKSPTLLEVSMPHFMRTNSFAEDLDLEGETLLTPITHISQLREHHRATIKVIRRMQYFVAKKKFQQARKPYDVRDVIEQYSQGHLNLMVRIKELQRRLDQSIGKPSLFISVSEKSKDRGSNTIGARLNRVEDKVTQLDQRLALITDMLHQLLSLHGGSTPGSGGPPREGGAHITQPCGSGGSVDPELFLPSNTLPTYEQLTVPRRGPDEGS

`CCCCC/C=C\C/C=C\C/C=C\C/C=C\CCCC(=O)N[C@H](CO)C(=O)O` (single isomer, unassigned) [D enantiomer of ARA-S, N-arachidonoyl-D-serine]: on hKV7.2/3 (setting [2]), the “effect on GMAX (in words)” value is on record as “comparable” and the “effect on V50 (in words)” value is “comparable”.

In the case of `CCCCC/C=C\C/C=C\C/C=C\C/C=C\CCCC(=O)OC(CO)CO` [2-AG, 2-arachidonoylglycerol], on hKV7.2/3, the “effect on maximal conductance GMAX (in words)” value was “no effect” and the “shift of V50 (in words)” value was “no effect”.

With `CCCCC/C=C\C/C=C\C/C=C\C/C=C\CCCC(=O)NCCO` [AEA, N-arachidonoylethanolamine], at hKV7.2/3, the “effect on maximal conductance GMAX (in words)” value is “no effect” and the “shift of V50 (in words)” value is recorded as “no effect”.

As for `CCOC(=O)Nc1ccc(NCc2ccc(F)cc2)cc1N` [retigabine], the “sensitivity of the channel” value at hKV7.1 is given as “insensitive”. At hKV7.2/3 (1 µM alone), the “current fold increase at −60 mV” value is “three- to fourfold”, the “increase in GMAX” value is recorded as “did not affect” and the “shift in V50 (ΔV50)” value was −8.1 ± 0.7 mV. The “ΔV50:MAX (maximal shift in V50)” value at hKV7.2/3 (from concentration-response curve) is given as −35 mV. Also, the “sensitivity (shift in V50)” value in test [1] is reported as “insensitive”.
